Source: PubChem BioAssay
HUVEC prolif 384 – inhibitors of human endothelial cell proliferation; HUVEC proliferation, CellTiter-Glo luminescence, 72 h; hits give low values; viability, % at 10 µM (by protocol); 86,000 compounds, 1.1% hits;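 active means viability at or below 30%; inactive means viability above 30%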
Jurkat tox 60K – cytotoxic compounds reducing Jurkat cell viability; Jurkat E6.1 viability, ATP luminescence, 48 h; inhibition, % at 4 µM; 56,000 compounds, 1.2% hits; AID 463;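 active means inhibition above the mean inhibition of all tested compounds plus 3 SD, cut at about 28% in these data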
tolC growth inh – blocks growth of E. coli BW25113 tolC mutant; growth inhibition, % at 10 µM (by protocol); OD615; 65,000 compounds, 2.2% hits;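 active means growth inhibition at or above a cutoff equal to the mean over every tested compound plus 3 SD, cut at about 60% in these data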;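 further: growth measured after 20 h incubation at 37 °C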
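Signal: optical density read at 615 nm; Assay system: E. coli ΔtolC::kan strain BW25113; Times: 20 h incubation with compound, 37 °C; Dosing: 10 µM final, single dose.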
E coli WT exp – growth inhibitors of E. coli BW25113 wild type; OD600 absorbance; 98,000 compounds, 0.15% hits; growth inhibition, % at 100 µM;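 active means growth inhibition above about 50% at one test dose, limit read from the data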;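 further: growth measured after 20 h incubation at 37 °C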
Fibroblast inh – blocks proliferation of human lung fibroblasts; 85,000 compounds, 1.1% hits; viability, % at 10 µM; LL 47 human lung fibroblast viability, ATP luminescence; hits give low values; AID 719;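 active means viability at or below 50% in the single dose screen; inactive means viability above 50%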;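 further: compound exposure lasted 72 h before the ATP readout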
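Material: Human LL 47 lung fibroblast cells | Input: 1,150 cells/well | Buffer or medium: IMEM plus 15% FBS | Compound dosing: 0.1% DMSO in all compound wells | Times: Overnight cell rest, 72 h compound treatment at 37 °C | Signal: CellTiter-Glo luminescence measuring cellular ATP | Measure: % viability versus median cells-only luminescence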
H69AR inhibit – growth inhibitors of human H69AR lung tumor cells; 85,000 compounds, 6% hits; H69AR lung tumor viability, ATP luminescence, 72 h; hits give low values; viability, % at 10 µM;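 active means viability at or below 40%; inactive means viability above 40%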;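 further: multidrug resistant small cell line overexpressing MRP-1 efflux transporter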
Large screens that a line does not name were inactive. Sampled rows, rich in hits. Any-hit rate of the full collection: about 6.4%.

Cn1c(=O)c2sccc2n2c(CCCC(=O)NCc3ccc4c(c3)OCO4)nnc12	none (no result: HUVEC prolif 384, Jurkat tox 60K, Fibroblast inh, H69AR inhibit)
COc1cc(/C=C2/C(=N)N3C=CSC3=NC2=O)ccc1OCCCOc1ccccc1C	HUVEC prolif 384 14.9, H69AR inhibit 6.1 (no result: Jurkat tox 60K, tolC growth inh)
CCN(c1ccc(C)c(C)c1)S(=O)(=O)c1c(C)[nH]c(=O)[nH]c1=O	none (no result: Jurkat tox 60K, tolC growth inh)
Cn1c(CCN2CCN(c3ccccc3)CC2)nc2cc(NC(=O)c3ccco3)ccc21	H69AR inhibit 21.2
CC1CCN(S(=O)(=O)c2ccc(Cl)cc2Br)CC1	tolC growth inh 97.9
COc1ccccc1C(=O)OCc1c(F)cccc1Cl	none (no result: HUVEC prolif 384, Jurkat tox 60K, tolC growth inh, Fibroblast inh, H69AR inhibit)
O=S(=O)(c1ccccc1)N1CCN(c2cc(-c3ccccc3)nc3ncnn23)CC1	none
O=c1c2[nH]c3ccc(F)cc3c2ncn1CCCN1CCOCC1	none
CC1(C)Oc2nc3ccccc3n2/C1=C\C#N	none (no result: Jurkat tox 60K, tolC growth inh, E coli WT exp)
CCOC(=O)c1sc(Nc2nc3c(OC)cccc3s2)nc1C	none (no result: HUVEC prolif 384, Fibroblast inh, H69AR inhibit)
COc1ccc(-c2cn3c(C)c(C(=O)N4CCc5ccccc5C4)sc3n2)cc1	H69AR inhibit 21.9 (no result: E coli WT exp)
Cc1ccc(OC(=O)c2oc3ccc(F)cc3c2C)c(C)c1	none (no result: HUVEC prolif 384, Jurkat tox 60K, tolC growth inh, Fibroblast inh, H69AR inhibit)
CC1(C)CC(=O)C2=C(C1)Nc1ccccc1N=C2	H69AR inhibit 0.3
COc1ccccc1CNC(=O)CSc1nc(N)c(C#N)c(-c2cccs2)c1C#N	none (no result: Jurkat tox 60K, tolC growth inh)
C=CCOc1nc2c(c(=O)n(C)c(=O)n2C)n1Cc1ccc(Cl)cc1	none (no result: Jurkat tox 60K, E coli WT exp)
Cn1c(C(=O)NCCCN2CCN(c3ccccc3F)CC2)cc2c(=O)n(C)c3ccccc3c21	Fibroblast inh 43, H69AR inhibit 28
Cn1c(=O)[nH]c(=O)c2c1nc(Br)n2Cc1ccccc1Cl	H69AR inhibit 27
CN(C)c1ccc(-c2nnn(CC(=O)N3c4ccccc4CCc4ccccc43)n2)cc1	H69AR inhibit 39
COc1ccc(OC)c(S(=O)(=O)N(C)CC(=O)N2CCN(c3cccc(Cl)c3)CC2)c1	none
O=C(c1csc2c1CCCCC2)N1CCN(c2ncccn2)CC1	none (no result: HUVEC prolif 384, Fibroblast inh, H69AR inhibit)
OC(COc1ccc(Cl)c2ccccc12)CN1CCN(c2ccccn2)CC1 (configuration not stated)	tolC growth inh 100.0 (no result: Jurkat tox 60K)
O=C(c1ccco1)N1CCN(Cc2nnnn2CCc2ccccc2)CC1	none
CCOC(=O)N1CCC(N2CCN(S(=O)(=O)c3ccc(C)cc3)CC2)CC1	H69AR inhibit 29.2 (no result: Jurkat tox 60K, tolC growth inh)
CCCCc1c(O)nc(SCC(=O)NCCc2ccc(OC)c(OC)c2)[nH]c1=O	none
Cc1ccc(S(=O)(=O)CC#CCOC(=O)c2ccc([N+](=O)[O-])cc2)cc1	Fibroblast inh 42.6, H69AR inhibit 1.6 (no result: Jurkat tox 60K, tolC growth inh)
Cc1cc(C)n(-c2nc(NCC3CCCO3)c3c4c(sc3n2)COC(C)(C)C4)n1 (configuration not stated)	H69AR inhibit 10
Cc1c(C(=O)N2CCCCC2)sc(NC(=O)C23CC4CC(CC(C4)C2)C3)c1C#N	none (no result: Jurkat tox 60K, tolC growth inh, E coli WT exp)
CC(=O)C1(C)OC(N)=C(C#N)C(c2ccccc2)C1(C#N)C#N (configuration not stated)	H69AR inhibit 37.6 (no result: Jurkat tox 60K)
Cc1c(C(=O)Nc2ccc(F)cc2)oc2ccc(S(=O)(=O)N3CC(C)CC(C)C3)cc12 (configuration not stated)	H69AR inhibit 12 (no result: Jurkat tox 60K, tolC growth inh)
CCC(C)(C)n1nnnc1CN(Cc1ccco1)Cc1cc2cc3c(cc2[nH]c1=O)OCO3	none
COc1cccc(NC(=O)CN2CCN(c3ccc(F)cc3)CC2)c1	H69AR inhibit 28.0
CCn1cc(C(=O)Nc2nncs2)c(=O)c2cc(F)c(N3CCN(C(=O)c4ccco4)CC3)cc21	tolC growth inh 100 (no result: E coli WT exp)
Cc1ccccc1-c1c(C)oc2cc(O)ccc2c1=O	none
CC(/C=C/c1ccc(O)cc1)=N/O	none (no result: Jurkat tox 60K, tolC growth inh, E coli WT exp)
COc1ccc2[nH]c(=O)c(CN(Cc3cccs3)S(=O)(=O)c3c(C)ccc4nsnc34)cc2c1	H69AR inhibit 2.7 (no result: Jurkat tox 60K, tolC growth inh)
Cc1cccc(NC(=O)c2oc3ccc(S(=O)(=O)N4CCOCC4)cc3c2C)c1C	H69AR inhibit 35
CCCC(=O)N1c2ccccc2C(=C2SC(C(=O)OC)=C(C(=O)OC)S2)C(=S)C1(C)C	H69AR inhibit 23.8 (no result: Jurkat tox 60K, tolC growth inh, E coli WT exp)
Cn1nc(C(F)(F)F)c(C#N)c1N1CCN(c2cccc(C(F)(F)F)c2)CC1	none (no result: Jurkat tox 60K, tolC growth inh)
